Experimental data: ChEMBL document CHEMBL4312006, “A novel chalcone derivative as Nrf2 activator attenuates learning and memory impairment in a scopolamine-induced mouse model” (Eur J Med Chem, 2020)
Where a name gives a salt, the structure may show the parent alone.

How the values were obtained:
Keap1/Nrf2 = Keap1/Nrf2 (Homo sapiens, UniProt Q14145+Q16236); assay: Activation of NRF2 in human U2OS cells co-expressing Keap1 (unknown origin) assessed as induction of NRF2 translocation to nucleus incubated for 6 hrs by beta-galactosidase based chemiluminescent assay; assay type: cell-based
Outline: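 PathHunter U2OS cells engineered to co-express enzyme donor-tagged NRF2 and nuclear-localized enzyme acceptor; Nrf2 nuclear translocation reconstitutes β-galactosidase. Cells in 96-well plates exposed to a range of compound concentrations for 6 h at room temperature (20–23 °C), then 1 h with detection reagent in the dark; chemiluminescence (RLU) read. EC50 from concentration-response curve, mean ± SEM, triplicate.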

[1] = biological target: T1, Nuclear factor erythroid 2-related factor 2 (Mus musculus) (UniProt Q60795); assay: Activation of NRF2 in mouse BV2 cells assessed as upregulation of HO1 at 20 uM by ELISA relative to control; assay type: cell-based
T1 sequence (whole entry): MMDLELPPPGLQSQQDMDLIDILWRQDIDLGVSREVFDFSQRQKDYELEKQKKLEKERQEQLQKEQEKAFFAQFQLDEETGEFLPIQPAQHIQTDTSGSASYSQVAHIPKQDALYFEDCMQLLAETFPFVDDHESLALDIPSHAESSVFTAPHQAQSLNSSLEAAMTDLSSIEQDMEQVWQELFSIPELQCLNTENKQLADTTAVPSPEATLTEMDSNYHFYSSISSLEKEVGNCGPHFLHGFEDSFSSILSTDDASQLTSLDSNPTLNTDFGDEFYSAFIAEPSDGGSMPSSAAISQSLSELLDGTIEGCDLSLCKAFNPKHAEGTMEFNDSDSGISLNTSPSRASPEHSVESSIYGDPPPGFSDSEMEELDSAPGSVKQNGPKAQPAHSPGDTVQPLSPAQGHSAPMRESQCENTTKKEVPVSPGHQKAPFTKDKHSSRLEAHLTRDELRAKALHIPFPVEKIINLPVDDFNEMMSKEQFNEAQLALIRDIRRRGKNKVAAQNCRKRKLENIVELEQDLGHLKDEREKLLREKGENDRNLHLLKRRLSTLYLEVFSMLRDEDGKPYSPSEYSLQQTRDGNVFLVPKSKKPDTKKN

Keap1/Nrf2, sequence (Q16236 whole entry): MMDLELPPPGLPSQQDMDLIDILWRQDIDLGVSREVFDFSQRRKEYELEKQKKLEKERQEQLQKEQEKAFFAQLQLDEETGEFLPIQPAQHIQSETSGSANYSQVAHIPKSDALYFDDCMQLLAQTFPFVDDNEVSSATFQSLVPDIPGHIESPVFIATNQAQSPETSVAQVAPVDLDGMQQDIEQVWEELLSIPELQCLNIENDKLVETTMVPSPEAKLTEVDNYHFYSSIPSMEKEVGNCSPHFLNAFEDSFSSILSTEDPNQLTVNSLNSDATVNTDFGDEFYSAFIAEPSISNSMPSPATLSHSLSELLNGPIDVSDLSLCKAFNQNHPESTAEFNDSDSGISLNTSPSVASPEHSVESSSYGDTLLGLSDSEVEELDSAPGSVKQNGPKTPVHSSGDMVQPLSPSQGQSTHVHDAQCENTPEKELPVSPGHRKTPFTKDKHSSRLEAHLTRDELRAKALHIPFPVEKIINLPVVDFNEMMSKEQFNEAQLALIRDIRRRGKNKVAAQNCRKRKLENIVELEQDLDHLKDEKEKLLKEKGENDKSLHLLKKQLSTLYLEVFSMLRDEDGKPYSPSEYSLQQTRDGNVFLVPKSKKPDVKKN
Keap1/Nrf2, sequence (Q14145 whole entry): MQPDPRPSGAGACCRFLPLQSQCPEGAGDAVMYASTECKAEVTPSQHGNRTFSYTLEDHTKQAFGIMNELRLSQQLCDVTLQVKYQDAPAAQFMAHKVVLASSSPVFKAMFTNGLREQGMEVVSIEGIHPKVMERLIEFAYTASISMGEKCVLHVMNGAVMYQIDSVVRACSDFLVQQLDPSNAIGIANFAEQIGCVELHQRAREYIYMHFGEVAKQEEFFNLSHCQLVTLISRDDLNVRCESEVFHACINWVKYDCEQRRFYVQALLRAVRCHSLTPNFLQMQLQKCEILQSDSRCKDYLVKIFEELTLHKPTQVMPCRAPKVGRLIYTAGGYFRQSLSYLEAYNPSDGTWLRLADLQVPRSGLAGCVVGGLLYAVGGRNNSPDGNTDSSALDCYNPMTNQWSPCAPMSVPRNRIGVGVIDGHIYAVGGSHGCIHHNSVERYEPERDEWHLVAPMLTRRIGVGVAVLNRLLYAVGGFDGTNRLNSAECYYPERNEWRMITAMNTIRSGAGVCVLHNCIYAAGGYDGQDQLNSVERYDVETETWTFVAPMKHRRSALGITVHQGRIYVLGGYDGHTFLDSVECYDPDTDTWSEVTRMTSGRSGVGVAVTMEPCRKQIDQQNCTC

| SMILES | EC50 (Keap1/Nrf2) [µM] | Activity [1] [%] |
| --- | --- | --- |
| COC(=O)/C=C/C(=O)OC [DIMETHYL FUMARATE] | 5.11 |  |
| COc1ccccc1/C=C/C(=O)c1ccc(OCC(=O)N2CCOCC2)cc1 | 1.77 |  |
| COc1ccccc1/C=C/C(=O)c1ccc(OCC(=O)N(C)C)cc1 | 1.46 |  |
| COc1ccccc1/C=C/C(=O)c1ccc(OCCCN2CCCC2)cc1 | 0.99 | 289 |
| CN(C)C(=O)COc1ccc(C(=O)/C=C/c2cccnc2)cc1 | 1.46 |  |
| COc1ccccc1/C=C/C(=O)c1cccc(OCCCN2CCOCC2)c1 | 1.72 | < 200 |
| O=C(/C=C/c1ccccn1)c1ccc(OCCCN2CCOCC2)cc1 | > 5 | 112 |
| CN(C)C(=O)COc1ccc(C(=O)/C=C/c2ccccc2C(F)(F)F)cc1 | 1.12 |  |
| COc1ccc(/C=C/C(=O)c2ccc(OCCCN3CCOCC3)cc2)cc1 | 6.97 | 166 |
| O=C(/C=C/c1cccc(C(F)(F)F)c1)c1ccc(OCCCN2CCOCC2)cc1 | 2.06 |  |
| O=C(/C=C/c1cccnc1)c1ccc(OCCCN2CCOCC2)cc1 | > 5 |  |
| CN1CCN(C(=O)COc2ccc(C(=O)/C=C/c3ccccc3Cl)cc2)CC1 | 0.97 |  |
| O=C(/C=C/c1ccccc1Cl)c1cccc(OCCCN2CCOCC2)c1 | 2.84 |  |
| COc1ccccc1/C=C/C(=O)c1ccc(OCCCN2CCN(C)CC2)cc1 | 3.33 | 217 |
| O=C(/C=C/c1ccccc1Cl)c1ccc(OCCCN2CCCC2)cc1 | 1.39 |  |
| COc1ccccc1/C=C/C(=O)c1ccc(OCCCN2CCOCC2)cc1 | 1.63 | 345 |
| CN(C)C(=O)COc1ccc(C(=O)/C=C/c2ccccn2)cc1 | 1.1 |  |
| CN1CCN(C(=O)COc2ccc(C(=O)/C=C/c3ccccc3F)cc2)CC1 | 1.54 |  |
| COc1ccccc1/C=C/C(=O)c1ccccc1OCCCN1CCOCC1 | 5.52 | 146 |
| O=C(/C=C/c1ccccn1)c1ccc(OCC(=O)N2CCOCC2)cc1 | 1.23 |  |
| O=C(/C=C/c1ccccc1Cl)c1ccc(OCCCN2CCOCC2)cc1 | 2.42 |  |
| COc1cccc(/C=C/C(=O)c2ccc(OCCCN3CCOCC3)cc2)c1 | 2.58 |  |
| O=C(/C=C/c1ccccc1C(F)(F)F)c1ccc(OCCCN2CCOCC2)cc1 | 1.36 | 351 |
| O=C(/C=C/c1ccccc1C(F)(F)F)c1ccc(OCC(=O)N2CCOCC2)cc1 | 1.06 |  |
| O=C(/C=C/c1ccccc1C(F)(F)F)c1ccc(OCCCN2CCCC2)cc1 | > 1 |  |
| O=C(/C=C/c1ccccc1C(F)(F)F)c1cccc(OCCCN2CCOCC2)c1 | 2.3 |  |
| O=C(/C=C/c1ccc(C(F)(F)F)cc1)c1ccc(OCCCN2CCOCC2)cc1 | 2.43 |  |
| COc1ccccc1/C=C/C(=O)c1ccc(OCC(=O)N2CCN(C)CC2)cc1 | 1.91 |  |
| CN(C)C(=O)COc1ccc(C(=O)/C=C/c2ccncc2)cc1 | 1.36 |  |
| CN1CCN(C(=O)COc2ccc(C(=O)/C=C/c3ccccc3)cc2)CC1 | 1.8 |  |
